Laboratory results published in ChEMBL document CHEMBL4368943 (J Med Chem, 2019).

What was measured:
Assay type in all cases: cell-based
[1] = target: T1, von Hippel-Lindau disease tumor suppressor/Estrogen receptor/Cullin-2 (Homo sapiens, UniProt P03372+P40337+Q13617); assay: Protac activity against VHL/cullin2/ERalpha in human MCF7 cells assessed as ERalpha degradation by measuring ER protein/GADPH ratio at 100 nM after 4 hrs by Western blot analysis relative to control
How it was run: (§1)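 MCF-7 cells (DMEM, 10% FBS, passages 3−8) exposed 4 h. Lysed in RIPA with protease inhibitors; equal protein on 10% SDS-PAGE, PVDF, anti-ERα blot. Membranes stripped and reprobed for GAPDH. ERα/GAPDH ratio normalized to DMSO = 100; DC50 from densitometry of the dose series.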

[2] = target: T1, von Hippel-Lindau disease tumor suppressor/Estrogen receptor/Cullin-2; assay: Protac activity against VHL/cullin2/ERalpha in human MCF7 cells assessed as ERalpha degradation by measuring ER protein/GADPH ratio at 1 nM after 4 hrs by Western blot analysis relative to control; how it was run: as §1
[3] = target: T1, von Hippel-Lindau disease tumor suppressor/Estrogen receptor/Cullin-2; assay: Protac activity against VHL/cullin2/ERalpha in human MCF7 cells assessed as ERalpha degradation by measuring ER protein/GADPH ratio at 10 nM after 4 hrs by Western blot analysis relative to control; how it was run: as §1

T1 sequence (P03372 whole entry, looked up): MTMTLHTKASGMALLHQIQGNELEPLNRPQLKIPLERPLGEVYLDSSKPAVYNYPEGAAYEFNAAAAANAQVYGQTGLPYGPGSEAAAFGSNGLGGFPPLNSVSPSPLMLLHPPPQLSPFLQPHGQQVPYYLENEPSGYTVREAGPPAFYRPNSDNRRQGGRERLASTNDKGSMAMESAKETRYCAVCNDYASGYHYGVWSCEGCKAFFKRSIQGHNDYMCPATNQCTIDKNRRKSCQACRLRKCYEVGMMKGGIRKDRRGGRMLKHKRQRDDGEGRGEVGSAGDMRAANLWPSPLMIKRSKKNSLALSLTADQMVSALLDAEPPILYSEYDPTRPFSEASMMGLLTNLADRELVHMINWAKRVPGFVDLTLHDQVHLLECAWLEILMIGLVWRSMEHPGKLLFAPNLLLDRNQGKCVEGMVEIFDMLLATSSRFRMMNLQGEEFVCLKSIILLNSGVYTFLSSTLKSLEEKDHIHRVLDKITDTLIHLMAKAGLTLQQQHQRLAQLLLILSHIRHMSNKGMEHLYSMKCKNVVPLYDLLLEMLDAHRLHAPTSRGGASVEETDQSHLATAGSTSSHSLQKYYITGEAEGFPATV
T1 sequence (P40337 whole entry, looked up): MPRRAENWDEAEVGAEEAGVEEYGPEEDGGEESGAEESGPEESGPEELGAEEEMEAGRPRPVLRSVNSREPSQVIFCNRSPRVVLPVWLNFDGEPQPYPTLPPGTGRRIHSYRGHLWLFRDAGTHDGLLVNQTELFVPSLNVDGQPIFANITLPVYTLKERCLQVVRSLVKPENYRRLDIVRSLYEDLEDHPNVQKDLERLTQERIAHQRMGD
T1 sequence (Q13617 whole entry, looked up): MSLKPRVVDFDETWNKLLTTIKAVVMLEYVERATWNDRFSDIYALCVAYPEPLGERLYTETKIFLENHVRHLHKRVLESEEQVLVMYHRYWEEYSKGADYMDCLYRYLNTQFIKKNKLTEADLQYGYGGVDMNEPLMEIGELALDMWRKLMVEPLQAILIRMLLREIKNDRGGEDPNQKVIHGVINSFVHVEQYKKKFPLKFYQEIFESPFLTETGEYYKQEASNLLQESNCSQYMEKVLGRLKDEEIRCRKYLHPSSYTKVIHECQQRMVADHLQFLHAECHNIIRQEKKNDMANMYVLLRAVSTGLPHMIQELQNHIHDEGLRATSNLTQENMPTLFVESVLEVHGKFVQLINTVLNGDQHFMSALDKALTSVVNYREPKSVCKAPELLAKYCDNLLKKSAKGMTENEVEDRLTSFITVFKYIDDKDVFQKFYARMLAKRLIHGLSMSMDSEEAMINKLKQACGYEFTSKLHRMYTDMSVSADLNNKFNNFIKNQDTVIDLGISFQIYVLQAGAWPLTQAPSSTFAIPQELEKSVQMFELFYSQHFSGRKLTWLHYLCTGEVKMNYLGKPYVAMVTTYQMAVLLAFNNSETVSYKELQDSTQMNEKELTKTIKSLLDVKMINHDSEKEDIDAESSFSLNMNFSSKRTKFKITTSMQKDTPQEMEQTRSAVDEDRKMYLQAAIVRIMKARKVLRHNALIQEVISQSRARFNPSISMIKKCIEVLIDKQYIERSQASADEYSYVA

Ratio [1]	Ratio [2]	Ratio [3]	Compound
92	90	129	CCN(CCCCC(=O)N[C@H](C(=O)N1C[C@H](O)C[C@H]1C(=O)N[C@@H](C)c1ccc(-c2scnc2C)cc1)C(C)(C)C)CCOc1ccc(C(=O)c2c(-c3ccc(O)cc3)sc3cc(O)ccc23)cc1
0.1	20	0.2	Cc1ncsc1-c1ccc([C@H](C)NC(=O)[C@@H]2C[C@@H](O)CN2C(=O)[C@@H](NC(=O)CCCCCCCN(CCOc2ccc(C(=O)c3c(-c4ccc(O)cc4)sc4cc(O)ccc34)cc2)C2CC2)C(C)(C)C)cc1
3	23	7	CCN(CCCCCCCCC(=O)N[C@H](C(=O)N1C[C@H](O)C[C@H]1C(=O)N[C@@H](C)c1ccc(-c2scnc2C)cc1)C(C)(C)C)CCOc1ccc(C(=O)c2c(-c3ccc(O)cc3)sc3cc(O)ccc23)cc1
12	99	20	CCN(CCCCc1cnn(CC(=O)N[C@H](C(=O)N2C[C@H](O)C[C@H]2C(=O)N[C@@H](C)c2ccc(-c3scnc3C)cc2)C(C)(C)C)c1)CCOc1ccc(C(=O)c2c(-c3ccc(O)cc3)sc3cc(O)ccc23)cc1
0.2	28	0.5	Cc1ncsc1-c1ccc([C@H](C)NC(=O)[C@@H]2C[C@@H](O)CN2C(=O)[C@@H](NC(=O)CCCCCCCN(CCOc2ccc(C(=O)c3c(-c4ccc(O)cc4)sc4cc(O)ccc34)cc2)C(C)C)C(C)(C)C)cc1
1.7	183	2.4	CCN(CCOCCOCCC(=O)N[C@H](C(=O)N1C[C@H](O)C[C@H]1C(=O)N[C@@H](C)c1ccc(-c2scnc2C)cc1)C(C)(C)C)CCOc1ccc(C(=O)c2c(-c3ccc(O)cc3)sc3cc(O)ccc23)cc1
135	63	139	CCN(CCCC(=O)N[C@H](C(=O)N1C[C@H](O)C[C@H]1C(=O)N[C@@H](C)c1ccc(-c2scnc2C)cc1)C(C)(C)C)CCOc1ccc(C(=O)c2c(-c3ccc(O)cc3)sc3cc(O)ccc23)cc1
46	27	153	Cc1ncsc1-c1ccc([C@H](C)NC(=O)[C@@H]2C[C@@H](O)CN2C(=O)[C@@H](NC(=O)CCCCCCCN(C)CCOc2ccc(C(=O)c3c(-c4ccc(O)cc4)sc4cc(O)ccc34)cc2)C(C)(C)C)cc1
0	21	0.2	Cc1ncsc1-c1ccc([C@H](C)NC(=O)[C@@H]2C[C@@H](O)CN2C(=O)[C@@H](NC(=O)CCCCCCCN(CCOc2ccc(C(=O)c3c(-c4ccc(O)cc4)sc4cc(O)ccc34)cc2)C(C)(C)C)C(C)(C)C)cc1
0.2	76	1.3	Cc1ncsc1-c1ccc([C@H](C)NC(=O)[C@@H]2C[C@@H](O)CN2C(=O)[C@@H](NC(=O)CCCCCCCN(CCOc2ccc(C(=O)c3c(-c4ccc(O)cc4)sc4cc(O)ccc34)cc2)CC2CCC2)C(C)(C)C)cc1
0.4	94	0.4	CCN(CCOCCOCC(=O)N[C@H](C(=O)N1C[C@H](O)C[C@H]1C(=O)N[C@@H](C)c1ccc(-c2scnc2C)cc1)C(C)(C)C)CCOc1ccc(C(=O)c2c(-c3ccc(O)cc3)sc3cc(O)ccc23)cc1
6	32	8	CCN(CCCCCCC(=O)N[C@H](C(=O)N1C[C@H](O)C[C@H]1C(=O)N[C@@H](C)c1ccc(-c2scnc2C)cc1)C(C)(C)C)CCOc1ccc(C(=O)c2c(-c3ccc(O)cc3)sc3cc(O)ccc23)cc1

More lines, now with the values behind:

Compound	Ratio [1]	Ratio [2]	Ratio [3]
CCN(CCCCCCCC(=O)N[C@H](C(=O)N1C[C@H](O)C[C@H]1C(=O)NCc1ccc(-c2scnc2C)cc1)C(C)(C)C)CCOc1ccc(C(=O)c2c(-c3ccc(O)cc3)sc3cc(O)ccc23)cc1	62	79	71
CCN(CCCCCCCC(=O)N[C@H](C(=O)N1C[C@H](O)C[C@H]1C(=O)N[C@@H](C)c1ccc(C(C)(C)C)cc1)C(C)(C)C)CCOc1ccc(C(=O)c2c(-c3ccc(O)cc3)sc3cc(O)ccc23)cc1	80	136	112
Cc1ncsc1-c1ccc([C@H](C)NC(=O)[C@@H]2C[C@@H](O)CN2C(=O)[C@@H](NC(=O)CCCCCCCN(CCOc2ccc(C(=O)c3c(-c4ccc(O)cc4)sc4cc(O)ccc34)cc2)C2CCCC2)C(C)(C)C)cc1	0.1	75	0.3
CCN(CCOc1ccc(C(=O)c2c(-c3ccc(O)cc3)sc3cc(O)ccc23)cc1)CCC1CCN(CCCC(=O)N[C@H](C(=O)N2C[C@H](O)C[C@H]2C(=O)N[C@@H](C)c2ccc(-c3scnc3C)cc2)C(C)(C)C)CC1	98	227	91
CCN(CCOc1ccc(C(=O)c2c(-c3ccc(O)cc3)sc3cc(O)ccc23)cc1)CCN1CCN(CCCC(=O)N[C@H](C(=O)N2C[C@H](O)C[C@H]2C(=O)N[C@@H](C)c2ccc(-c3scnc3C)cc2)C(C)(C)C)CC1	24	208	50
CCN(CCCCCCCC(=O)N[C@H](C(=O)N1C[C@H](O)C[C@H]1C(=O)N[C@@H](C)c1ccc(C#N)cc1)C(C)(C)C)CCOc1ccc(C(=O)c2c(-c3ccc(O)cc3)sc3cc(O)ccc23)cc1	80	110	86
CCN(CCCCCCCC(=O)N[C@H](C(=O)N1C[C@H](O)C[C@H]1C(=O)N[C@@H](C)c1ccc(C2CC2)cc1)C(C)(C)C)CCOc1ccc(C(=O)c2c(-c3ccc(O)cc3)sc3cc(O)ccc23)cc1	70	130	75
CCN(CCC#Cc1cnn(CC(=O)N[C@H](C(=O)N2C[C@H](O)C[C@H]2C(=O)N[C@@H](C)c2ccc(-c3scnc3C)cc2)C(C)(C)C)c1)CCOc1ccc(C(=O)c2c(-c3ccc(O)cc3)sc3cc(O)ccc23)cc1	24	139	45
CCN(CCCCCCCC(=O)N[C@H](C(=O)N1C[C@H](O)C[C@H]1C(=O)N[C@@H](C)c1ccc(Cl)cc1)C(C)(C)C)CCOc1ccc(C(=O)c2c(-c3ccc(O)cc3)sc3cc(O)ccc23)cc1	79	99	87
CCN(CCCCCCCC(=O)N[C@H](C(=O)N1C[C@H](O)C[C@H]1C(=O)N[C@@H](C)c1ccc(-c2scnc2C)cc1)C(C)(C)C)CCOc1ccc(Cn2c(-c3ccc(O)cc3)c(C)c3cc(O)ccc32)cc1	0.2	74	10
C#Cc1ccc([C@H](C)NC(=O)[C@@H]2C[C@@H](O)CN2C(=O)[C@@H](NC(=O)CCCCCCCN(CC)CCOc2ccc(C(=O)c3c(-c4ccc(O)cc4)sc4cc(O)ccc34)cc2)C(C)(C)C)cc1	8	90	24
Cc1ncsc1-c1ccc([C@H](C)NC(=O)[C@@H]2C[C@@H](O)CN2C(=O)[C@@H](NC(=O)CCCCCCCN(CCOc2ccc(C(=O)c3c(-c4ccc(O)cc4)sc4cc(O)ccc34)cc2)C2CCCCC2)C(C)(C)C)cc1	0.1	68	0.6
CCC(=C(c1ccc(O)cc1)c1ccc(OCCN(CC)CCCCCCCC(=O)N[C@H](C(=O)N2C[C@H](O)C[C@H]2C(=O)N[C@@H](C)c2ccc(-c3scnc3C)cc2)C(C)(C)C)cc1)c1ccccc1	0.6	55	24
CCN(CCCCCCCC(=O)N[C@H](C(=O)N1C[C@H](O)C[C@H]1C(=O)N[C@@H](C)c1ccc(-c2scnc2C)cc1)C(C)(C)C)CCOc1ccc([C@@H]2c3ccc(O)cc3CC[C@@H]2c2ccccc2)cc1	0.3	74	5
